Results reported in ChEMBL document CHEMBL4190362, “Synthesis, biological evaluation and quantitative structure-active relationships of 1,3-thiazolidin-4-one derivatives. A promising chemical scaffold endowed with high antifungal potency and low cytotoxicity” (Eur J Med Chem, 2017).

Tests used:
Staphylococcus aureus = test: Antibacterial activity against Staphylococcus aureus assessed as inhibition of microbial growth incubated for 18 to 22 hrs by broth microdilution method; format: functional
Method in brief: (§1)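 Broth microdilution in Mueller-Hinton II broth following NCCLS recommendations; compounds dissolved in DMSO.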

Staphylococcus warneri = test: Antibacterial activity against Staphylococcus warneri assessed as inhibition of microbial growth incubated for 18 to 22 hrs by broth microdilution method; format: functional; method in brief: as §1
Enterococcus faecalis = test: Antibacterial activity against Streptococcus faecalis assessed as inhibition of microbial growth incubated for 18 to 22 hrs by broth microdilution method; format: functional; method in brief: as §1
Escherichia coli = test: Antibacterial activity against Escherichia coli assessed as inhibition of microbial growth incubated for 18 to 22 hrs by broth microdilution method; format: functional; method in brief: as §1
Proteus mirabilis = test: Antibacterial activity against Proteus mirabilis assessed as inhibition of microbial growth incubated for 18 to 22 hrs by broth microdilution method; format: functional; method in brief: as §1
Enterobacter = test: Antibacterial activity against Enterobacter spp. assessed as inhibition of microbial growth incubated for 18 to 22 hrs by broth microdilution method; format: functional; method in brief: as §1
Klebsiella oxytoca = test: Antibacterial activity against Klebsiella oxytoca assessed as inhibition of microbial growth incubated for 18 to 22 hrs by broth microdilution method; format: functional; method in brief: as §1
Candida albicans = test: Antifungal activity against Candida albicans clinical isolates assessed as inhibition of microbial growth incubated for 24 hrs by broth microdilution method; format: functional
Method in brief: (§2)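 Twenty-two clinical Candida isolates (8 C. albicans, 4 C. glabrata, 3 C. tropicalis, 3 C. krusei, 2 C. parapsilosis, 2 C. sake) were identified by colony morphology and biochemistry and subcultured at 35 °C for purity. Compounds were dissolved in DMSO and tested by broth microdilution in Sabouraud dextrose broth per NCCLS/CLSI/EUCAST guidance. Values are geometric mean MIC per species (µg/mL).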

Nakaseomyces glabratus = test: Antifungal activity against Candida glabrata clinical isolates assessed as inhibition of microbial growth incubated for 24 hrs by broth microdilution method; format: functional; method in brief: as §2
Candida tropicalis = test: Antifungal activity against Candida tropicalis clinical isolates assessed as inhibition of microbial growth incubated for 24 hrs by broth microdilution method; format: functional; method in brief: as §2
Pichia kudriavzevii = test: Antifungal activity against Candida krusei clinical isolates assessed as inhibition of microbial growth incubated for 24 hrs by broth microdilution method; format: functional; method in brief: as §2
Candida parapsilosis = test: Antifungal activity against Candida parapsilosis clinical isolates assessed as inhibition of microbial growth incubated for 24 hrs by broth microdilution method; format: functional; conditions: Lodderomyces parapsilosis; method in brief: as §2
[Candida] sake = Antifungal activity against Candida sake clinical isolates assessed as inhibition of microbial growth incubated for 24 hrs by broth microdilution method; format: functional; conditions: Fermentozyma sake; method in brief: as §2
[1] = test system: Streptococcus alpha-hemolyticus (Streptococcus sp.); test: Antibacterial activity against Streptococcus Streptococcus alpha hemolyticus assessed as inhibition of microbial growth incubated for 18 to 22 hrs by broth microdilution method

Measured: MIC

CC1CCC(=N/N=C2\NC(=O)CS2)CC1 (configuration not stated)
16 µg/mL: Candida albicans | Nakaseomyces glabratus | Candida tropicalis | Pichia kudriavzevii | Candida parapsilosis | [Candida] sake
≥ 256 µg/mL: Staphylococcus aureus | Staphylococcus warneri | Enterococcus faecalis | Escherichia coli | Proteus mirabilis | Enterobacter | Klebsiella oxytoca | [1]

CC(C)(C)C1CCCC/C1=N/N=C1\NC(=O)CS1 (configuration not stated)
2 µg/mL: Pichia kudriavzevii | Candida parapsilosis | [Candida] sake
8 µg/mL: Candida albicans | Nakaseomyces glabratus | Candida tropicalis
≥ 256 µg/mL: Staphylococcus aureus | Staphylococcus warneri | Enterococcus faecalis | Escherichia coli | Proteus mirabilis | Enterobacter | Klebsiella oxytoca | [1]

C/C(=N/N=C1\NC(=O)CS1)C1CCCCC1
8 µg/mL: Candida albicans | Nakaseomyces glabratus
16 µg/mL: Candida tropicalis | Pichia kudriavzevii | Candida parapsilosis | [Candida] sake
≥ 256 µg/mL: Staphylococcus aureus | Staphylococcus warneri | Enterococcus faecalis | Escherichia coli | Proteus mirabilis | Enterobacter | Klebsiella oxytoca | [1]

C/C(=N/N=C1\NC(=O)CS1)c1ccco1
2 µg/mL: Candida albicans | Nakaseomyces glabratus | Candida tropicalis | Pichia kudriavzevii | Candida parapsilosis | [Candida] sake
≥ 256 µg/mL: Staphylococcus aureus | Staphylococcus warneri | Enterococcus faecalis | Escherichia coli | Proteus mirabilis | Enterobacter | Klebsiella oxytoca | [1]

O=C1CS/C(=N/N=C\c2cccs2)N1
256 µg/mL: Candida albicans | Nakaseomyces glabratus | Candida tropicalis | Pichia kudriavzevii | Candida parapsilosis | [Candida] sake
≥ 256 µg/mL: Staphylococcus aureus | Staphylococcus warneri | Enterococcus faecalis | Escherichia coli | Proteus mirabilis | Enterobacter | Klebsiella oxytoca | [1]

C/C(=N/N=C1\NC(=O)CS1)c1ccccc1
16 µg/mL: Candida tropicalis | Candida parapsilosis | [Candida] sake
8 µg/mL: Pichia kudriavzevii
≥ 256 µg/mL: Staphylococcus aureus | Staphylococcus warneri | Enterococcus faecalis | Escherichia coli | Proteus mirabilis | Enterobacter | Klebsiella oxytoca | [1]
2 µg/mL: Candida albicans | Nakaseomyces glabratus

O=C1CS/C(=N/N=C\c2ccccc2[N+](=O)[O-])N1
≥ 256 µg/mL: Staphylococcus aureus | Staphylococcus warneri | Enterococcus faecalis | Escherichia coli | Proteus mirabilis | Enterobacter | Klebsiella oxytoca | [1]
16 µg/mL: Candida albicans | Pichia kudriavzevii
4 µg/mL: Candida tropicalis
128 µg/mL: Candida parapsilosis
8 µg/mL: Nakaseomyces glabratus | [Candida] sake

C/C(=N/N=C1\NC(=O)CS1)c1cccc([N+](=O)[O-])c1
4 µg/mL: Nakaseomyces glabratus | Pichia kudriavzevii
≥ 256 µg/mL: Staphylococcus aureus | Staphylococcus warneri | Enterococcus faecalis | Escherichia coli | Proteus mirabilis | Enterobacter | Klebsiella oxytoca | [1]
2 µg/mL: Candida albicans | Candida tropicalis | Candida parapsilosis | [Candida] sake

O=C1CS/C(=N/N=C\c2cccc([N+](=O)[O-])c2)N1
16 µg/mL: Candida albicans | Candida tropicalis
4 µg/mL: Candida parapsilosis
≥ 256 µg/mL: Staphylococcus aureus | Staphylococcus warneri | Enterococcus faecalis | Escherichia coli | Proteus mirabilis | Enterobacter | Klebsiella oxytoca | [1]
8 µg/mL: Nakaseomyces glabratus | Pichia kudriavzevii | [Candida] sake

O=C1CS/C(=N/N=C\c2ccc([N+](=O)[O-])cc2)N1
4 µg/mL: Candida tropicalis | Candida parapsilosis
8 µg/mL: Nakaseomyces glabratus | Pichia kudriavzevii | [Candida] sake
≥ 256 µg/mL: Staphylococcus aureus | Staphylococcus warneri | Enterococcus faecalis | Escherichia coli | Proteus mirabilis | Enterobacter | Klebsiella oxytoca | [1]
16 µg/mL: Candida albicans

C/C(=N/N=C1\NC(=O)CS1)c1ccc(Cl)s1
≥ 256 µg/mL: Staphylococcus aureus | Staphylococcus warneri | Enterococcus faecalis | Escherichia coli | Proteus mirabilis | Enterobacter | Klebsiella oxytoca | [1]
8 µg/mL: Candida albicans | Nakaseomyces glabratus | Candida tropicalis | Candida parapsilosis
16 µg/mL: Pichia kudriavzevii | [Candida] sake

CC1=C(/C=N\N=C2/NC(=O)CS2)C(C)(C)CC=C1
16 µg/mL: Candida tropicalis | Candida parapsilosis
≥ 256 µg/mL: Staphylococcus aureus | Staphylococcus warneri | Enterococcus faecalis | Escherichia coli | Proteus mirabilis | Enterobacter | Klebsiella oxytoca | [1]
2 µg/mL: Candida albicans | Nakaseomyces glabratus | Pichia kudriavzevii | [Candida] sake

CC1(C)CCC/C(=N/N=C2\NC(=O)CS2)C1
128 µg/mL: Candida parapsilosis
32 µg/mL: Candida tropicalis
2 µg/mL: Candida albicans | Nakaseomyces glabratus | Pichia kudriavzevii | [Candida] sake
≥ 256 µg/mL: Staphylococcus aureus | Staphylococcus warneri | Enterococcus faecalis | Escherichia coli | Proteus mirabilis | Enterobacter | Klebsiella oxytoca | [1]

C/C(=N/N=C1\NC(=O)CS1)c1ccsc1
16 µg/mL: Pichia kudriavzevii | [Candida] sake
8 µg/mL: Candida albicans | Nakaseomyces glabratus | Candida tropicalis | Candida parapsilosis
≥ 256 µg/mL: Staphylococcus aureus | Staphylococcus warneri | Enterococcus faecalis | Escherichia coli | Proteus mirabilis | Enterobacter | Klebsiella oxytoca | [1]

O=C1CS/C(=N/N=C\c2ccccc2)N1
4 µg/mL: Candida albicans | Candida tropicalis
128 µg/mL: Candida parapsilosis
8 µg/mL: Nakaseomyces glabratus
2 µg/mL: [Candida] sake
16 µg/mL: Pichia kudriavzevii
≥ 256 µg/mL: Staphylococcus aureus | Staphylococcus warneri | Enterococcus faecalis | Escherichia coli | Proteus mirabilis | Enterobacter | Klebsiella oxytoca | [1]

C/C(=N/N=C1\NC(=O)CS1)c1ccccc1[N+](=O)[O-]
≥ 256 µg/mL: Staphylococcus aureus | Staphylococcus warneri | Enterococcus faecalis | Escherichia coli | Proteus mirabilis | Enterobacter | Klebsiella oxytoca | [1]
8 µg/mL: Pichia kudriavzevii
2 µg/mL: Candida albicans | Nakaseomyces glabratus | Candida tropicalis | Candida parapsilosis | [Candida] sake

O=C1CSC(NN=C2CCCCCC2)=N1
8 µg/mL: Candida albicans | Nakaseomyces glabratus | Candida tropicalis | Pichia kudriavzevii | Candida parapsilosis | [Candida] sake
≥ 256 µg/mL: Staphylococcus aureus | Staphylococcus warneri | Enterococcus faecalis | Escherichia coli | Proteus mirabilis | Enterobacter | Klebsiella oxytoca | [1]

O=C1CSC(NN=C2CCCCCCC2)=N1
32 µg/mL: Pichia kudriavzevii | Candida parapsilosis | [Candida] sake
8 µg/mL: Candida albicans | Nakaseomyces glabratus | Candida tropicalis
≥ 256 µg/mL: Staphylococcus aureus | Staphylococcus warneri | Enterococcus faecalis | Escherichia coli | Proteus mirabilis | Enterobacter | Klebsiella oxytoca | [1]
